Data on 10 compounds can be found in ChEMBL document CHEMBL1130425, “An orally bioavailable pyrrolinone inhibitor of HIV-1 protease: computational analysis and X-ray crystal structure of the enzyme complex” (J Med Chem, 1997).

The target of assay [1] is Human immunodeficiency virus type 1 protease (Human immunodeficiency virus 1) (UniProt Q72874). The assay is described as follows: Cellular antiviral activity against HIV-1 Protease.
Assay [2] has as its target Human immunodeficiency virus type 1 protease (Human immunodeficiency virus 1, UniProt Q72874). The assay is described as follows: Inhibition of HIV-1 protease.
A short description of assay [3]: Ratio of CIC95 to IC50 values. The procedure, abridged:
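Ratio computed by dividing the cellular antiviral CIC95 by the IC50 from the purified HIV-1 protease inhibition assay, both in nM.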

One may read the IC95 as the point of the concentration-response curve where the effect stands at 95%. A low value points to greater potency. The IC50 is the concentration at which inhibition is half-maximal. A lower IC50 goes with inhibition by little substance. In assay [1], `CC(C)(C)OC(=O)N[C@@H](Cc1ccccc1)[C@@H](O)C[C@]1(Cc2ccccc2)N=CC(C2c3ccccc3C[C@H]2O)=C1O` (some centres undefined) came in with a 95% effect concentration (IC95) of 800 nM. This compound yielded an IC50 in assay [2] of 11.9 nM.

As to `O=C(N[C@@H](Cc1ccccc1)[C@@H](O)C[C@]1(Cc2ccccc2)N=CC(C2c3ccccc3C[C@H]2O)=C1O)O[C@H]1CCOC1` (some centres undefined), in assay [1], it took 100 nM to reach the 95% level (IC95). Further, the IC50 in assay [2] amounted to 2 nM.

In turn, `CC(C)(C)OC(=O)N[C@@H](Cc1ccccc1)[C@@H](O)C[C@]1(Cc2ccc(O)cc2)N=CC(C2c3ccccc3C[C@H]2O)=C1O` (some centres undefined) displayed an IC50 in assay [2] of 6 nM.

With `CC(C)C[C@H](NC(=O)[C@H](Cc1ccccc1)C[C@H](O)[C@H](Cc1ccccc1)NC(=O)OC(C)(C)C)C(=O)N[C@@H](Cc1ccccc1)C(N)=O`, the Ratio in assay [3] was determined as 10000.

`CC(C)(C)OC(=O)N[C@@H](Cc1ccccc1)[C@@H](O)C[C@@](C)(Cc1ccccc1)C(=O)NC1c2ccccc2C[C@H]1O` (single isomer, unassigned): the IC50 in assay [2] came out at 7 nM.

In turn, `CC(C)(C)OC(=O)N[C@@H](Cc1ccccc1)[C@@H](O)CC1(Cc2ccccc2)CCN(C2c3ccccc3C[C@H]2O)C1=O` (single isomer, unassigned) displayed an IC50 in assay [2] of 86 nM. This IC50 lies about 12-fold higher than the previous one.

As to `O=C(N[C@@H](Cc1ccccc1)[C@@H](O)C[C@@H](Cc1ccccc1)C(=O)NC1c2ccccc2C[C@H]1O)OC1CCOC1` (single isomer, unassigned), the Ratio in assay [3] was determined as 100. Also, in assay [1], the IC95 worked out at 3 nM. In assay [2], this compound showed an IC50 of 0.03 nM.

Compound `CN(C(=O)[C@H](Cc1ccccc1)C[C@H](O)[C@H](Cc1ccccc1)NC(=O)OC(C)(C)C)C1c2ccccc2C[C@H]1O` (single isomer, unassigned) gave an IC50 in assay [2] of 186 nM.

`CC(C)(C)NC(=O)[C@@H]1CN(Cc2cccnc2)CCN1C[C@@H](O)C[C@@H](Cc1ccccc1)C(=O)NC1c2ccccc2C[C@H]1O` (single isomer, unassigned) came in with an IC95 in assay [1] of 25 nM.

Take `CC(C)(C)OC(=O)N[C@@H](Cc1ccccc1)[C@@H](O)C[C@@H](Cc1ccccc1)C(=O)NC1c2ccccc2C[C@H]1O` (single isomer, unassigned): the Ratio in assay [3] turned out to be 1330.
